# Test results taken from ChEMBL document CHEMBL3877271, “Antagonizing STAT3 activation with benzo[b]thiophene 1, 1-dioxide based small molecules” (Eur J Med Chem, 2017).
# pIC50: −log10 of the molar value. Active and inactive are the calls of the source. The rule behind the calls is not given here.
# Experiments:
# Mus musculus [1] = assay: In vivo inhibition of STAT3 phosphorylation in ICR mouse tumor implanted with mouse 4T1 cells at 10 mg/kg, ip daily for 11 days measured on day 12 by Western blot method; type: functional, organism-based
# How it was run: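 Male ICR mice, 5 weeks old, inoculated with 2 × 10⁶ 4T1 cells at the right armpit. At 24 h, randomised into groups of 6 and dosed i.p.; vehicle PBS/DMSO (8:2) daily for 11 days. Killed day 12; tumours weighed; TI% = (1 − mean treated/mean control weight) × 100. Tumour p-STAT3 and STAT3 assessed by western blot.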
# Mus musculus [2] = assay: Toxicity in ICR mouse implanted with mouse 4T1 cells assessed as body weight loss at 10 mg/kg, ip daily for 11 days measured daily during compound dosing; type: organism-based; details: in vivo, 264 h
# How it was run: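 4T1-bearing male ICR mice (5 weeks, 6/group), dosed i.p. with PBS/DMSO (8:2) vehicle control. Body weight recorded daily. BI% = (1 − mean treated/mean control body weight) × 100.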
# [3] = Antiproliferative activity against human A549 cells after 72 hrs by MTT assay; type: functional, cell-based; details: A549, 72 h
# How it was run: (§1)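 Cells in RPMI-1640 with 10% FBS, penicillin/streptomycin, 37 °C, 5% CO₂; seeded 3000-5000 cells/well, left overnight (16 h), then medium replaced with fresh medium holding serial dilutions in triplicate for 72 h. MTT read-out; viability = absorbance of treated/solvent control × 100%. Stattic served as reference.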
# [4] = biological target: Signal transducer and activator of transcription 3 (Homo sapiens) (UniProt P40763); assay: Inhibition of IL-6-stimulated STAT3 phosphorylation in human MDA-MB-231 cells preincubated for 12 hrs followed by IL-6 addition measured after 30 mins by Western blot method; type: cell-based
# Signal transducer and activator of transcription 3 (Homo sapiens), sequence (P40763 whole entry): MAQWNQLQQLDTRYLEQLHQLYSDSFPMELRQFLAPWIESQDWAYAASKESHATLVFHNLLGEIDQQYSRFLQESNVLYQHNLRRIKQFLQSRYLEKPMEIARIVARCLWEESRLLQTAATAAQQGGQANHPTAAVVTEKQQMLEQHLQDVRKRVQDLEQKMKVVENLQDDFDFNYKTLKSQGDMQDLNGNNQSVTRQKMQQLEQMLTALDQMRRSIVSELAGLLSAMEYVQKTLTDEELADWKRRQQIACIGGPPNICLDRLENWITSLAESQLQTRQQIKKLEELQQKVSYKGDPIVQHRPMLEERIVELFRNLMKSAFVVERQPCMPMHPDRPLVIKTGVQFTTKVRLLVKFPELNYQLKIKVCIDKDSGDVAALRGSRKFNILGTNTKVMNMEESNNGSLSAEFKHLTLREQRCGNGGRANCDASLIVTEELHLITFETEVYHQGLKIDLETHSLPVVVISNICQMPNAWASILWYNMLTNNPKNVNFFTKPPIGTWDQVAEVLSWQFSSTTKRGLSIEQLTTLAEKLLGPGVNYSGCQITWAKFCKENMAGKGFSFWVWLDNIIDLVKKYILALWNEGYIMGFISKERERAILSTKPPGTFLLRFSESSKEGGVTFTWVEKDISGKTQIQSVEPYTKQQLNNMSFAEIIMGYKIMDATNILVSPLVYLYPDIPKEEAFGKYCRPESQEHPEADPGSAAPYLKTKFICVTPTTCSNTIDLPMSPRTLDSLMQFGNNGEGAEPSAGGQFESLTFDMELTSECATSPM
# How it was run: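 Cells adhered overnight in 6-well plates, then serum-starved. Left untreated or given 1-5 µM for 12 h, then stimulated with IL-6 (25 ng/mL). Harvested 30 min later for western blot of p-STAT3.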
# [5] = biological target: Signal transducer and activator of transcription 3 (Homo sapiens) (UniProt P40763); assay: Inhibition of STAT3 phosphorylation at Tyr-705 residue in human MDA-MB-231 cells after 24 hrs by Western blot method; type: cell-based
# MDA-MB-231 [6] = assay: Inhibition of colony formation in human MDA-MB-231 cells up to 6 uM incubated for 24 hrs measured after 14 days by crystal violet staining based assay; type: functional, cell-based
# How it was run: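 Cells plated at 800-1000 per well in 6-well plates. Treated next day with vehicle or 0.5-6 µM for 24 h, then grown 10-14 d until colonies appeared. Stained with crystal violet for 4 h; colonies scored manually.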
# HCT-116 = assay: Potency index, ratio of stattic IC50 to compound IC50 for human HCT116 cells; type: functional
# MDA-MB-231 [7] = assay: Induction of apoptosis in human MDA-MB-231 cells assessed as early apoptotic cells at 7 uM after 24 hrs by Annexin-V FITC/propidium iodide staining based flow cytometry (reference value: 3.8%); type: functional
# MCF7 = assay: Potency index, ratio of stattic IC50 to compound IC50 for human MCF7 cells; type: functional
# MDA-MB-231 [8] = assay: Induction of apoptosis in human MDA-MB-231 cells assessed as late apoptotic cells at 7 uM after 24 hrs by Annexin-V FITC/propidium iodide staining based flow cytometry (reference value: 1.8%); type: functional
# MDA-MB-231 [9] = assay: Induction of apoptosis in human MDA-MB-231 cells assessed as early apoptotic cells at 3 uM after 24 hrs by Annexin-V FITC/propidium iodide staining based flow cytometry (reference value: 3.8%); type: functional
# MDA-MB-231 [10] = assay: Induction of apoptosis in human MDA-MB-231 cells assessed as necrotic cells at 1 uM after 24 hrs by Annexin-V FITC/propidium iodide staining based flow cytometry (reference value: 4.1%); type: functional
# MDA-MB-231 [11] = assay: Induction of apoptosis in human MDA-MB-231 cells assessed as live cells at 5 uM after 24 hrs by Annexin-V FITC/propidium iodide staining based flow cytometry (reference value: 90.3%); type: functional
# MDA-MB-231 [12] = assay: Induction of apoptosis in human MDA-MB-231 cells assessed as increase in cleaved PARP expression at 1 to 5 uM after 24 hrs by Western blot method; type: functional, cell-based
# How it was run: (§2)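 MDA-MB-231 cells treated 24 h, trypsinised and lysed in RIPA buffer (50 mM Tris-HCl pH 7.4, 150 mM NaCl, 0.25% deoxycholate, 1% NP-40, 1 mM EDTA, protease inhibitors). Equal total protein from whole-cell lysates immunoblotted; Stattic 5 µM used as comparator.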
# MDA-MB-231 [13] = assay: Induction of apoptosis in human MDA-MB-231 cells assessed as necrotic cells at 5 uM after 24 hrs by Annexin-V FITC/propidium iodide staining based flow cytometry (reference value: 4.1%); type: functional
# MDA-MB-231 [14] = assay: Induction of apoptosis in human MDA-MB-231 cells assessed as necrotic cells at 7 uM after 24 hrs by Annexin-V FITC/propidium iodide staining based flow cytometry (reference value: 4.1%); type: functional
# MDA-MB-231 [15] = assay: Induction of apoptosis in human MDA-MB-231 cells assessed as necrotic cells at 3 uM after 24 hrs by Annexin-V FITC/propidium iodide staining based flow cytometry (reference value: 4.1%); type: functional
# MDA-MB-231 [16] = assay: Induction of ROS generation in human MDA-MB-231 cells at 3 uM after 24 hrs by DCFH-DA staining based flow cytometry relative to control; type: functional
# How it was run: (§3)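 3 × 10⁵ cells/well in 6-well plates treated 24 h (0, 1, 3, 5 µM). Medium replaced with serum-free medium holding DCFH-DA at 10 µM final, 20 min at 37 °C. Cells washed twice, trypsinised, resuspended in warm PBS and read by flow cytometry.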
# [17] = Antiproliferative activity against human MCF7 cells after 72 hrs by MTT assay; type: functional, cell-based; details: MCF7, 72 h; how it was run: as §1
# [18] = biological target: Signal transducer and activator of transcription 3 (Homo sapiens) (UniProt P40763); assay: Inhibition of STAT3 in human MDA-MB-231 cells assessed as downregulation of Bcl2 expression at 1 to 5 uM after 24 hrs by Western blot method; type: cell-based; how it was run: as §2
# MDA-MB-231 [19] = assay: Induction of apoptosis in human MDA-MB-231 cells assessed as late apoptotic cells at 5 uM after 24 hrs by Annexin-V FITC/propidium iodide staining based flow cytometry (reference value: 1.8%); type: functional
# MDA-MB-231 [20] = assay: Induction of apoptosis in human MDA-MB-231 cells after 24 hrs by Annexin-V FITC/propidium iodide staining based flow cytometry; type: functional, cell-based
# [21] = Antiproliferative activity against human HCT116 cells after 72 hrs by MTT assay; type: functional, cell-based; details: HCT-116, 72 h; how it was run: as §1
# A549 = assay: Potency index, ratio of stattic IC50 to compound IC50 for human A549 cells; type: functional
# MDA-MB-231 [22] = assay: Induction of ROS generation in human MDA-MB-231 cells at 1 uM after 24 hrs by DCFH-DA staining based flow cytometry relative to control; type: functional; how it was run: as §3
# MDA-MB-231 [23] = assay: Induction of apoptosis in human MDA-MB-231 cells assessed as late apoptotic cells at 3 uM after 24 hrs by Annexin-V FITC/propidium iodide staining based flow cytometry (reference value: 1.8%); type: functional
# [24] = biological target: Signal transducer and activator of transcription 3 (Homo sapiens) (UniProt P40763); assay: Inhibition of STAT3 dimer DNA binding activity in human MDA-MB-231 nuclear extract at 1 to 5 uM preincubated for 24 hrs followed by addition of [32P]hSIE by electrophoretic mobility shift assay
# How it was run: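 Cells treated 24 h in fresh growth medium. Nuclear extracts of equal total protein incubated with ³²P-labelled hSIE oligonucleotide probe and resolved by EMSA; Stattic 5 µM as comparator.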
smiles,measurement,setting,value
O=S1(=O)C=Cc2cccc(Nc3cccc(C(F)(F)F)c3)c21,inhibition,Mus musculus [1],Active
same,Activity,Mus musculus [2],Non-Toxic
same,pIC50,[3],6.44
same,inhibition,[4],Dose-dependent effect
same,inhibition,[5],Dose-dependent effect
same,inhibition,MDA-MB-231 [6],Active
same,Ratio IC50,HCT-116,1.5 - 12
same,Activity,MDA-MB-231 [7],12.2%
same,Ratio IC50,MCF7,1.5 - 12
same,Activity,MDA-MB-231 [8],8.7%
same,Activity,MDA-MB-231 [9],6.8%
same,Activity,MDA-MB-231 [10],6.2%
same,Activity,MDA-MB-231 [11],75.3%
same,Activity,MDA-MB-231 [12],Active
same,Activity,MDA-MB-231 [13],7.2%
same,Activity,MDA-MB-231 [14],6.9%
same,Activity,MDA-MB-231 [15],5.8%
same,fold change (FC),MDA-MB-231 [16],1.74
same,pIC50,[17],6.12
same,inhibition,[18],Active
same,Activity,MDA-MB-231 [19],7.2%
same,Activity,MDA-MB-231 [20],Dose-dependent effect
same,pIC50,[21],6.48
same,Ratio IC50,A549,1.5 - 12
same,fold change (FC),MDA-MB-231 [22],1.37
same,Activity,MDA-MB-231 [23],4.1%
same,inhibition,[24],Active
